{"source": "ChEMBL document CHEMBL4825662", "about": "(J Med Chem, 2021)", "key": {"Human orthopneumovirus [1]": {"tested_on": "Human orthopneumovirus", "assay": "Antiviral activity against Respiratory syncytial virus A2 infected in African green monkey Vero cells by Plaque reduction assay", "type": "functional, organism-based"}, "[2]": {"assay": "Cytotoxicity against human HepG2 cells by MTT assay", "type": "cell-based", "summary_of_the_method": "(§1)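 Viability was assessed by MTT after culture with compound at 0.01 nM to 100 μM, run in parallel with plaque reduction assays. Values are the average of at least two testing occasions.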"}, "[3]": {"assay": "Cytotoxicity against African green monkey Vero cells by MTT assay", "type": "cell-based", "settings": "chlorocebus sabaeus", "summary_of_the_method": "as §1"}, "[4]": {"assay": "Cytotoxicity against human Hep2 cells", "type": "cell-based", "settings": "HEp-2 cells", "summary_of_the_method": "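Hep2 cells were cultured in parallel with the plaque assays at compound concentrations of 0.01 nM to 100 μM. Viability was read by MTT, CellTox green or CellTiter-Glo.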"}, "Human orthopneumovirus [5]": {"tested_on": "Human orthopneumovirus", "assay": "Antiviral activity against Respiratory syncytial virus A2 infected in human Hep2 cells by Plaque reduction assay", "type": "functional, organism-based", "settings": "A2, HEp-2", "summary_of_the_method": "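Hep2 cells were infected with RSV strain A2 in the presence of compound. Plaques were detected by immunostaining after 48 h. Values are the average of at least two testing occasions.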"}, "[6]": {"assay": "Volume of distribution at steady state in Sprague-Dawley rat at 1 mg/kg, iv administered […] measured after 0.02 to 24 hrs by tandem liquid chromatography/mass spectrometry", "type": "ADME, organism-based", "settings": "in vivo, time 0.02-24 hrs, read-out: Vdss", "summary_of_the_method": "(§2)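 Male Sprague–Dawley rats (200–250 g), 3 per route. IV bolus at 1 mg/kg, 1 mg/mL in 40:60 dimethylacetamide/saline; oral gavage at 5 or 10 mg/kg, 5 mg/mL in 1% methyl cellulose, 0.1% Tween 80 in water. Serial blood at 0.02–24 h (ten points) into heparin, spun at 4 °C, plasma frozen; acetonitrile protein precipitation, ESI LC-MS/MS with matrix curve and internal standards.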"}, "[7]": {"assay": "Clearance in Sprague-Dawley rat at 1 mg/kg, iv administered […] measured after 0.02 to 24 hrs by tandem liquid chromatography/mass spectrometry", "type": "ADME, organism-based", "settings": "in vivo, time 0.02-24 hrs"}, "[8]": {"assay": "Protein binding in human plasma assessed as unbound fraction at 5 uM by LC-MS/MS analysis based equilibrium dialysis method", "type": "ADME, cell-free"}, "[9]": {"assay": "Intrinsic clearance in human liver microsomes preincubated followed by NADPH addition and measured up to 45 mins by LC-MS/MS analysis", "type": "ADME, Microsome"}, "[10]": {"assay": "Thermodynamic solubility in PBS at 1 to 100 uM at pH 7.4 by HPLC-UV method", "type": "physicochemical", "settings": "dose 1-100 µM, read-out: Therm_solubility"}, "[11]": {"assay": "Efflux ratio of apparent permeability in MDCK-MDR1 cells at 10 uM measured at 60 mins by LC-MS/MS analysis", "type": "ADME, cell-based, Canis lupus familiaris", "settings": "dog, mdck-mdr1, 1 h, 10 µM"}, "[12]": {"assay": "Intrinsic clearance in Beagle dog liver microsomes preincubated followed by NADPH addition and measured up to 45 mins by LC-MS/MS analysis", "type": "ADME, Canis lupus familiaris, Microsome"}, "[13]": {"assay": "Apparent permeability across apical to basolateral side in MDCK-MDR1 cells at 10 uM measured at 60 mins by LC-MS/MS analysis", "type": "ADME, cell-based, Canis lupus familiaris", "settings": "dog, mdck-mdr1, 1 h, 10 µM"}, "[14]": {"assay": "Cmax in Sprague-Dawley rat at 5 mg/kg, po administered via gavage measured after 0.02 to 24 hrs by tandem liquid chromatography/mass spectrometry", "type": "ADME, organism-based", "parameters": "route oral, dose 5 mg/kg, time upper 24 hrs, time lower 0.02 hrs", "settings": "in vivo", "summary_of_the_method": "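Male Sprague–Dawley rats weighing 200–250 g, 3 per route, were used. The i.v. bolus was 1 mg/kg at 1 mg/mL in 40:60 dimethylacetamide/saline. Oral gavage doses were 5 or 10 mg/kg at 5 mg/mL in 1% methyl cellulose with 0.1% Tween 80. Heparinized blood was taken at 0.02–24 h (ten time points). Plasma was analyzed by LC-MS/MS after acetonitrile precipitation.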"}, "[15]": {"assay": "Oral bioavailability in Sprague-Dawley rat at 10 mg/kg administered via gavage measured after 0.02 to 24 hrs by tandem liquid chromatography/mass spectrometry", "type": "ADME, organism-based", "settings": "in vivo, time 0.02-24 hrs", "summary_of_the_method": "as §2"}, "[16]": {"assay": "Protein binding in rat plasma assessed as unbound fraction at 5 uM by LC-MS/MS analysis based equilibrium dialysis method", "type": "ADME, cell-free"}, "[17]": {"assay": "Intrinsic clearance in Sprague-Dawley rat liver microsomes preincubated followed by NADPH addition and measured up to 45 mins by LC-MS/MS analysis", "type": "ADME, Microsome"}, "[18]": {"assay": "Protein binding in dog plasma assessed as unbound fraction at 5 uM by LC-MS/MS analysis based equilibrium dialysis method", "type": "ADME, cell-free, Canis lupus familiaris"}, "[19]": {"assay": "Apparent permeability across basolateral side to apical side in MDCK-MDR1 cells at 10 uM measured at 60 mins by LC-MS/MS analysis", "type": "ADME, cell-based, Canis lupus familiaris", "settings": "dog"}, "Fusion glycoprotein F0": {"target": "Fusion glycoprotein F0 (Human respiratory syncytial virus A (strain A2), UniProt P03420)", "sequence (P03420 26-109 limits assumed)": "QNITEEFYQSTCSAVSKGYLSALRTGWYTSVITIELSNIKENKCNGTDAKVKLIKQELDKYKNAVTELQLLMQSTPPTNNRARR", "sequence (P03420 137-574 limits assumed)": "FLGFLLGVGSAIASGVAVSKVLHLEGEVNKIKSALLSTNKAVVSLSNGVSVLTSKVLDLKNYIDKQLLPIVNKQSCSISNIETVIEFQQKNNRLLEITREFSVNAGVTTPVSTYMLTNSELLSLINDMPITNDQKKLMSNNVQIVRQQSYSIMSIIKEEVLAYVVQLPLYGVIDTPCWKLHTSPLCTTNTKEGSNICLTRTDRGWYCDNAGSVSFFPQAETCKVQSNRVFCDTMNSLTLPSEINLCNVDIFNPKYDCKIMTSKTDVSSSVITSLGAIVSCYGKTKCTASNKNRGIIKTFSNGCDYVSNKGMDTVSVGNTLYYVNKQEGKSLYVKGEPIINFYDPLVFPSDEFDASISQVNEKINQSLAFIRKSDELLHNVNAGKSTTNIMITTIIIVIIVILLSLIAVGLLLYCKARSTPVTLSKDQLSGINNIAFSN", "assay": "Inhibition of Respiratory syncytial virus fusion protein", "summary_of_the_method": "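293T cells cotransfected with codon-optimized RSV A2 F plasmid and a GAL4-responsive luciferase reporter, mixed after 24 h with a second 293T population expressing GAL4-NF-κB transactivator. Threefold serial compound dilutions present during mixing; F-mediated fusion read as luciferase after 24 h. IC₅₀ averaged over at least two testing occasions.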"}, "Human orthopneumovirus [20]": {"tested_on": "Human orthopneumovirus", "assay": "Antiviral activity against Respiratory syncytial virus A2 by Plaque reduction assay", "type": "functional, organism-based", "summary_of_the_method": "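Vero cells were infected with RSV A2 for 48 h with compound at 0.01 nM to 100 μM. Plaques were detected by immunostaining. Values are the average of at least two testing occasions.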"}}, "note": "pEC50, pIC50: −log10 of the molar value."}
{"smiles": "N#Cc1ccc2c(c1)nc(CN1C(=O)C3(CC3)c3ccc(F)cc31)n2CCCC(F)(F)F", "values": [{"measurement": "pEC50", "setting": "Human orthopneumovirus [1]", "value": 6.35}, {"measurement": "CC50", "setting": "[2]", "value": 23700, "unit": "nM"}]}
{"smiles": "CC(C)CCn1c(CN2C(=O)C3(CC3)Cc3ccccc32)nc2cc(CN)ccc21", "values": [{"measurement": "CC50", "setting": "[3]", "value": 33400, "unit": "nM"}, {"measurement": "pEC50", "setting": "Human orthopneumovirus [1]", "value": 5.47}]}
{"smiles": "O=C(O)c1ccc2c(c1)nc(CN1C(=O)C3(CC3)c3ccc(F)cc31)n2CCCC(F)(F)F", "values": [{"measurement": "pEC50", "setting": "Human orthopneumovirus [1]", "value": 4.99}, {"measurement": "CC50", "setting": "[2]", "value": "> 25000", "unit": "nM"}]}
{"smiles": "NC(=O)c1ccc2c(c1)nc(CN1C(=O)C3(CC3)c3ccc(F)cc31)n2CCCC(F)(F)F", "values": [{"measurement": "CC50", "setting": "[4]", "value": "> 20000", "unit": "nM"}, {"measurement": "pEC50", "setting": "Human orthopneumovirus [5]", "value": 7.86}]}
{"smiles": "CC(C)CCn1c(CN2C(=O)C3(CC3)c3ccc(Cl)cc32)nc2cc(CN)ccc21", "values": [{"measurement": "CC50", "setting": "[3]", "value": 4500, "unit": "nM"}, {"measurement": "pEC50", "setting": "Human orthopneumovirus [1]", "value": 8.17}]}
{"smiles": "CC(C)CCn1c(CN2C(=O)C3(CC3)c3cc(Cl)ccc32)nc2cc(CN)ccc21", "values": [{"measurement": "CC50", "setting": "[3]", "value": 710, "unit": "nM"}, {"measurement": "pEC50", "setting": "Human orthopneumovirus [1]", "value": 7.60}]}
{"smiles": "CC(C)CCn1c(CN2C(=O)C3(CC3)c3cccc(F)c32)nc2cc(CN)ccc21", "values": [{"measurement": "Vd", "setting": "[6]", "value": 11.9, "unit": "L/kg"}, {"measurement": "clearance", "setting": "[7]", "value": 108, "unit": "mL/min/kg"}, {"measurement": "fraction unbound at 5 µM", "setting": "[8]", "value": 0.42}, {"measurement": "intrinsic clearance (CLint)", "setting": "[9]", "value": 7, "unit": "µL/min"}, {"measurement": "solubility thermodynamic", "setting": "[10]", "value": 1230, "unit": "µM"}, {"measurement": "CC50", "setting": "[3]", "value": 31100, "unit": "nM"}, {"measurement": "Ratio", "setting": "[11]", "value": 227}, {"measurement": "intrinsic clearance", "setting": "[12]", "value": 2.23, "unit": "µL/min"}, {"measurement": "Papp", "setting": "[13]", "value": "0.19 10^-6 cm/s"}, {"measurement": "Cmax", "setting": "[14]", "value": 31.3, "unit": "ng/mL"}, {"measurement": "pEC50", "setting": "Human orthopneumovirus [1]", "value": 7.39}, {"measurement": "bioavailability", "setting": "[15]", "value": 8.8, "unit": "%"}, {"measurement": "fraction unbound at 5 µM", "setting": "[16]", "value": 0.104}, {"measurement": "Microsomal intrinsic clearance", "setting": "[17]", "value": 37.8, "unit": "µL/min"}, {"measurement": "fraction unbound at 5 µM", "setting": "[18]", "value": 0.147}]}
{"smiles": "O=C1N(Cc2nc3cc(Cl)ccc3n2CCCC(F)(F)F)c2cc(F)ccc2C12CC2", "values": [{"measurement": "Papp B→A at 1 h, 10 µM", "setting": "[19]", "value": 0.14, "unit": "×10⁻⁶ cm/s"}, {"measurement": "intrinsic clearance (CLint)", "setting": "[9]", "value": 177, "unit": "µL/min"}, {"measurement": "CC50", "setting": "[3]", "value": "> 25000", "unit": "nM"}, {"measurement": "intrinsic clearance", "setting": "[12]", "value": 328, "unit": "µL/min"}, {"measurement": "pEC50", "setting": "Human orthopneumovirus [1]", "value": 8.27}, {"measurement": "Microsomal intrinsic clearance", "setting": "[17]", "value": 71.3, "unit": "µL/min"}]}
{"smiles": "CCNC(=N)c1ccc2c(c1)nc(CN1C(=O)C3(CC3)c3ccc(F)cc31)n2CCCC(F)(F)F", "values": [{"measurement": "pEC50", "setting": "Human orthopneumovirus [1]", "value": 6.34}, {"measurement": "CC50", "setting": "[2]", "value": "> 25000", "unit": "nM"}]}
{"smiles": "CC(=O)N1CC2(C1)C(=O)N(Cc1nc3cc(CN)ccc3n1CCC(C)C)c1ccccc12", "values": [{"measurement": "pIC50", "setting": "Fusion glycoprotein F0", "value": 8.96}, {"measurement": "pEC50", "setting": "Human orthopneumovirus [20]", "value": 8.66}]}
{"smiles": "CC(C)CCn1c(CN2C(=O)C3(CC3)c3cccc(Cl)c32)nc2cc(CN)ccc21", "values": [{"measurement": "CC50", "setting": "[3]", "value": 21700, "unit": "nM"}, {"measurement": "pEC50", "setting": "Human orthopneumovirus [1]", "value": 5.62}]}
{"smiles": "CC(C)CCn1c(CN2C(=O)C3(CCCC3)c3ccccc32)nc2cc(CN)ccc21", "values": [{"measurement": "CC50", "setting": "[3]", "value": 9940, "unit": "nM"}, {"measurement": "pEC50", "setting": "Human orthopneumovirus [1]", "value": 6.24}]}
{"smiles": "CC(C)CCn1c(CN2C(=O)C3(CC3)c3c(Cl)cccc32)nc2cc(CN)ccc21", "values": [{"measurement": "CC50", "setting": "[3]", "value": 5200, "unit": "nM"}, {"measurement": "pEC50", "setting": "Human orthopneumovirus [1]", "value": 6.74}]}
{"smiles": "CC(C)CCn1c(CN2C(=O)C3(CCCC3)Cc3ccccc32)nc2cc(CN)ccc21", "values": [{"measurement": "CC50", "setting": "[3]", "value": 11500, "unit": "nM"}, {"measurement": "pEC50", "setting": "Human orthopneumovirus [1]", "value": 4.85}]}
